ChEMBL document CHEMBL4196121, “Meridianin D Analogues Display Antibiofilm Activity against MRSA and Increase Colistin Efficacy in Gram-Negative Bacteria” (ACS Med Chem Lett, 2018)
Activity calls are given as the source filed them. The calls are words filed in the database; no cut-off is given here.

Legend:
[1] = system: Staphylococcus aureus; assay: Antibacterial activity against methicillin-resistant Staphylococcus aureus ATCC 43300 after 16 hrs by broth microdilution assay; type: functional; settings: ATCC 43300, 16 h
[2] = system: Staphylococcus aureus; assay: Inhibition of biofilm formation in methicillin-resistant Staphylococcus aureus ATCC 43300 after 24 hrs by crystal violet staining based method; type: functional, organism-based; settings: ATCC 43300, 24 h
Outline: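 Read-out is the IC50, taken as the compound concentration that inhibits 50% of MRSA 43300 biofilm formation.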

[3] = system: Staphylococcus aureus; assay: Antibiofilm activity against methicillin-resistant Staphylococcus aureus ATCC 43300 assessed induction of dispersion of preformed biofilm after 24 hrs by crystal violet staining based method; type: functional, organism-based; settings: ATCC 43300, 24 h
[4] = system: Escherichia coli; assay: Antibacterial activity against Escherichia coli ATCC 25922 expressing mcr1 gene after 16 hrs by broth microdilution assay; type: organism-based; settings: in vitro
[5] = system: Escherichia coli; assay: Antibacterial activity against Escherichia coli ATCC 25922 after 16 hrs by broth microdilution assay; type: organism-based
[6] = system: Acinetobacter baumannii; assay: Antibacterial activity against Acinetobacter baumannii ATCC 17978 expressing mcr1 gene after 16 hrs by broth microdilution assay; type: organism-based; settings: in vitro
[7] = system: Acinetobacter baumannii; assay: Antibacterial activity against Acinetobacter baumannii ATCC 17978 after 16 hrs by broth microdilution assay; type: organism-based
[8] = system: Acinetobacter baumannii; assay: Antibacterial activity against Acinetobacter baumannii isolate 3941 after 16 hrs by broth microdilution assay; type: organism-based
[9] = system: Acinetobacter baumannii; assay: Antibacterial activity against Acinetobacter baumannii isolate 4106 after 16 hrs by broth microdilution assay; type: organism-based
[10] = system: Acinetobacter baumannii; assay: Antibacterial activity against Acinetobacter baumannii ATCC 19606 after 16 hrs by broth microdilution assay; type: organism-based, ATCC 19606 = CIP 70.34 = JCM 6841; settings: for MIC: […]
[11] = system: Acinetobacter baumannii; assay: Antibacterial activity against Acinetobacter baumannii isolate 5075 after 16 hrs by broth microdilution assay; type: organism-based
[12] = system: Klebsiella pneumoniae; assay: Antibacterial activity against Klebsiella pneumoniae ATCC 2146 expressing NDM1 gene after 16 hrs by broth microdilution assay; type: organism-based; settings: for MIC: […]
[13] = system: Klebsiella pneumoniae; assay: Antibacterial activity against Klebsiella pneumoniae isolate C3 after 16 hrs by broth microdilution assay; settings: for MIC: […]
[14] = system: Klebsiella pneumoniae; assay: Antibacterial activity against Klebsiella pneumoniae isolate B9 after 16 hrs by broth microdilution assay; settings: in vivo
[15] = system: Staphylococcus aureus; assay: Antibiofilm activity against methicillin-resistant Staphylococcus aureus ATCC 43300 assessed as dispersion of preformed biofilm after 24 hrs by crystal violet staining based method
[16] = system: Escherichia coli; assay: Potentiation of colistin-induced antimicrobial activity against Escherichia coli ATCC 25922 assessed as fold reduction in colistin MIC after 16 hrs by broth microdilution assay; type: functional
Outline: (§1)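 Analogue at a fixed 60 μM unless otherwise noted, combined with colistin against the Gram-negative strain. Potentiation is read as the fold reduction in colistin MIC relative to colistin alone. A. baumannii 3941/4106 and K. pneumoniae C3/B9 are primary clinical isolates with genomically encoded colistin resistance.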

[17] = system: Acinetobacter baumannii; assay: Potentiation of colistin-induced antimicrobial activity against Acinetobacter baumannii ATCC 17978 assessed as fold reduction in colistin MIC after 16 hrs by broth microdilution assay; type: functional; outline: as §1
[18] = system: Acinetobacter baumannii; assay: Potentiation of colistin-induced antimicrobial activity against Acinetobacter baumannii ATCC 19606 assessed as fold reduction in colistin MIC after 16 hrs by broth microdilution assay; type: functional, ATCC 19606 = CIP 70.34 = JCM 6841; outline: as §1
[19] = system: Escherichia coli; assay: Potentiation of colistin-induced antimicrobial activity against Escherichia coli ATCC 25922 expressing mcr1 gene assessed as fold reduction in colistin MIC after 16 hrs by broth microdilution assay; type: functional; outline: as §1
[20] = system: Acinetobacter baumannii; assay: Potentiation of colistin-induced antimicrobial activity against Acinetobacter baumannii ATCC 17978 expressing mcr1 gene assessed as fold reduction in colistin MIC after 16 hrs by broth microdilution assay; type: functional; outline: as §1
[21] = system: Acinetobacter baumannii; assay: Potentiation of colistin-induced antimicrobial activity against Acinetobacter baumannii isolate 4106 assessed as fold reduction in colistin MIC after 16 hrs by broth microdilution assay; type: functional; outline: as §1
[22] = system: Klebsiella pneumoniae; assay: Potentiation of colistin-induced antimicrobial activity against Klebsiella pneumoniae isolate B9 assessed as fold reduction in colistin MIC after 16 hrs by broth microdilution assay; type: functional; outline: as §1
[23] = system: Acinetobacter baumannii; assay: Potentiation of colistin-induced antimicrobial activity against Acinetobacter baumannii isolate 5075 assessed as fold reduction in colistin MIC after 16 hrs by broth microdilution assay; type: functional; outline: as §1
[24] = system: Klebsiella pneumoniae; assay: Potentiation of colistin-induced antimicrobial activity against Klebsiella pneumoniae ATCC 2146 expressing NDM1 gene assessed as fold reduction in colistin MIC after 16 hrs by broth microdilution assay; type: functional; outline: as §1
[25] = system: Klebsiella pneumoniae; assay: Potentiation of colistin-induced antimicrobial activity against Klebsiella pneumoniae isolate B9 after 16 hrs by broth microdilution assay; type: functional, organism-based; outline: as §1

CN(C)c1nccc(-c2c[nH]c3ccc(Br)cc23)n1.Cl
MIC [1]: 100 µM | IC50 [2]: 23.4 µM | EC50 [3]: > 160 µM | MIC [4]: > 200 µM | MIC [5]: > 200 µM | MIC [6]: > 200 µM | MIC [7]: > 200 µM | MIC [8]: > 200 µM | MIC [9]: > 200 µM | MIC [10]: > 200 µM | MIC [11]: > 200 µM | MIC [12]: > 200 µM | MIC [13]: > 200 µM | MIC [14]: > 200 µM | EC50 [15]: Not Active

CCCCn1cc(-c2ccnc(N)n2)c2cc(Br)ccc21.Cl
MIC [1]: 50 µM | IC50 [2]: 38.1 µM | EC50 [3]: > 160 µM | fold change (FC) [16]: 16 | fold change (FC) [17]: 16 | MIC [4]: > 200 µM | MIC [5]: > 200 µM | MIC [6]: > 200 µM | MIC [7]: > 200 µM | MIC [8]: > 200 µM | MIC [9]: > 200 µM | MIC [10]: > 200 µM | MIC [11]: > 200 µM | MIC [12]: > 200 µM | fold change (FC) [18]: 16 | MIC [13]: > 200 µM | MIC [14]: > 200 µM | EC50 [15]: Not Active

CCCn1cc(-c2ccnc(N)n2)c2ccc(Br)cc21.Cl
MIC [1]: 200 µM | IC50 [2]: 34.3 µM | EC50 [3]: > 160 µM | Activity [7]: Toxic | Activity [8]: Toxic | Activity [9]: Toxic | Activity [10]: Toxic | Activity [11]: Toxic | Activity ([12]; in vitro): Toxic | fold change (FC) [18]: 16 | Activity [13]: Toxic | Activity [14]: Toxic | EC50 [15]: Not Active

CCCn1cc(-c2ccnc(N)n2)c2cc(Br)ccc21.Cl
MIC [1]: 100 µM | IC50 [2]: 69.3 µM | fold change (FC) [19]: 4 | fold change (FC) [16]: 16 | fold change (FC) [20]: 4 | fold change (FC) [17]: 16 | fold change (FC) [21]: 64 | fold change (FC) [22]: 512 | fold change (FC) [23]: 128 | fold change (FC) [24]: 16 | MIC [4]: > 200 µM | MIC [5]: > 200 µM | MIC [6]: > 200 µM | MIC [7]: > 200 µM | MIC [8]: > 200 µM | MIC [9]: > 200 µM | MIC [10]: > 200 µM | MIC [11]: > 200 µM | MIC [12]: > 200 µM | Activity [25]: Active | MIC [13]: > 200 µM | MIC [14]: > 200 µM

Cl.Nc1nccc(-c2c[nH]c3cc(Br)ccc23)n1
MIC [1]: > 200 µM | IC50 [2]: 87.4 µM | fold change (FC) [19]: 2 | fold change (FC) [16]: 0 | fold change (FC) [20]: 32 | fold change (FC) [17]: 2 | fold change (FC) [21]: 64 | fold change (FC) [22]: 64 | fold change (FC) [23]: 4 | fold change (FC) [24]: 2
